Measurements collected from several papers.
Compare with care: the assays were run in different laboratories.
Target: Serine/threonine-protein kinase D3 (PRKD3, Homo sapiens, UniProt O94806)
Sequence (O94806 1-890, as in one of the studies): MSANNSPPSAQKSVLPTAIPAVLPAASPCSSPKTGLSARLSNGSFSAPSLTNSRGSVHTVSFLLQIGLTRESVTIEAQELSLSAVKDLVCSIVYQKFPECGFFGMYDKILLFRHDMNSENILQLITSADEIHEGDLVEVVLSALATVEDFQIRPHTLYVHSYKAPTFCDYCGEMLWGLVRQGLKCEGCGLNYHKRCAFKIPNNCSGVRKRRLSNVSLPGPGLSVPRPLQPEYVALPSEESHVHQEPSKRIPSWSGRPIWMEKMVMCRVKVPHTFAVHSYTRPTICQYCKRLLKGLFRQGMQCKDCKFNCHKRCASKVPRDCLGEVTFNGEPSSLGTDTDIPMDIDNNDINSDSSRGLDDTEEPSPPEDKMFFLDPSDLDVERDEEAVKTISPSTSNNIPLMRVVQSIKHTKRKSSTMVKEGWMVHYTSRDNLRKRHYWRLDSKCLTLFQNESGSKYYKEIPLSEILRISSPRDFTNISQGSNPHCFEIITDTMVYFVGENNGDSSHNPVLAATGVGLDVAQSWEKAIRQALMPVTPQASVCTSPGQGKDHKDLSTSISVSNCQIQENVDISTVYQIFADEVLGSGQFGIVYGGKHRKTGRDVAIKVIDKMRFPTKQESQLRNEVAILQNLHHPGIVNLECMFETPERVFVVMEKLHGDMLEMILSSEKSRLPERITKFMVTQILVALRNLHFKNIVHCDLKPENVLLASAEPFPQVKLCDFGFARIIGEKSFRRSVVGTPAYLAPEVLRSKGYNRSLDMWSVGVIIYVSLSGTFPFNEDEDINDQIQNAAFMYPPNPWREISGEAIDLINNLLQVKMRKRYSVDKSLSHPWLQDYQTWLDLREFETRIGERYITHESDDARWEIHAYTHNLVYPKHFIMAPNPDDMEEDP

Compound | test | setting | remaining binding [%]
C=CC(=O)N1CCC(C(=O)NCC(=O)N2CCN(c3nc(-c4cnc(N)nc4C(F)F)nc(N4CCOCC4)n3)CC2)CC1 | binding, competition with immobilised ligand | 1 µM | 93
O=C(O)[C@@H]1[C@@H](Cn2nnc3ccccc3c2=O)CC[C@H]1C(=O)c1ccc(OCCC2CCOCC2)cc1 | cell-free assay, competition with immobilised ligand | 1 µM | 100
C[C@@H]1CCN(c2nccc(-c3cnn4ncccc34)n2)C1 | binding | 1 µM | 100
O=C(NCCCN1CCOCC1)c1ccc(Nc2ncc(Cl)c(-c3ccc(Cl)s3)n2)cc1 | binding, competition with immobilised ligand | 1 µM | 20
O=C(NCC1CCOCC1)c1n[nH]cc1NC(=O)c1c(F)cccc1F | binding, competition with immobilised ligand | 1 µM | 97
COc1cnc(Nc2cccc(S(N)(=O)=O)c2)nc1N1CCN(c2ccccc2)CC1 | binding, competition with immobilised ligand | 1 µM | 96
COc1ccc2cc(OCC3(C(=O)O)CN(C(=O)c4ccc(F)cc4)C3)ccc2c1 | cell-free assay, competition with immobilised ligand | 1 µM | 91
CC1CCCN1c1nccc(-c2cnn3ncccc23)n1 (stereo not drawn) | binding | 1 µM | 97
O=C(NCCCN1CCOCC1)c1ccc(Nc2nccc(-c3cc4ccccc4s3)n2)cc1 | binding, competition with immobilised ligand | 1 µM | 32
c1cncc(-c2cccc(Nc3nccc(NC4CCCCC4)n3)c2)c1 | binding, competition with immobilised ligand | 10 µM | 7.4
O=C(c1ccc(Nc2ncc(Cl)c(-c3cc4ccccc4s3)n2)cc1)N1CCC(N2CCCC2)CC1 | binding, competition with immobilised ligand | 1 µM | 18
COc1cccc(CNC(=O)c2nc3scc(COCc4ccc(C(=O)O)cc4)c3c(=O)[nH]2)c1 | cell-free assay, competition with immobilised ligand | 1 µM | 100
CN(C)c1nccc(-c2cnn3ncccc23)n1 | binding | 1 µM | 100
CS(=O)(=O)N1CCCC(NC(=O)[C@H](CCC2CCCCC2)NC(=O)c2ccc(CNC(=O)c3cnc4ccccn34)cc2)C1 (stereo partly drawn) | cell-free assay, competition with immobilised ligand | 0.1 µM | 90
COc1ncc2cc3ccccc3nc2c1C#N | cell-free assay, competition with immobilised ligand | 5 µM | 100
N[C@@H]1CCN(c2nccc(-c3cnn4ncccc34)n2)C1 | binding | 1 µM | 100
CNCc1ccccc1-c1csc([C@@H](C)Nc2nc(C)nc3cc(OC)c(OC)cc23)c1 | cell-free assay, competition with immobilised ligand | 1 µM | 92
CN(CCCC(F)(F)F)c1nccc(-c2cnn3ncccc23)n1 | binding | 1 µM | 100
Cc1cc(NC(=O)c2cccc(S(F)(F)(F)(F)F)c2)cc(-n2ccn3nc(-c4cccnc4)cc23)c1 | cell-free assay, competition with immobilised ligand | 1 µM | 100
F[C@@H]1CCN(c2nccc(-c3cnn4ncccc34)n2)C1 | binding | 1 µM | 76
CNC(=O)[C@@H]1CC[C@@H](n2c(-c3ccc4cnccc4c3)nc3ccc(C(=O)NCc4cccc(C(N)=O)c4)cc32)C1 | binding, competition with immobilised ligand | 1 µM | 91
